Screening results: PubChem, several laboratories
An excerpt weighted towards active compounds, which were near 3.7% of everything screened.
Myeloid diff MLP – promotes myeloid progenitor differentiation | ER-HoxA9 myeloid progenitors, lysozyme-GFP differentiation, flow cytometry | calls only at 10 µM | 360,000 compounds, 1% hits;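 active means normalized GFP-positive differentiation at or above the plate's own cutoff, the solvent-only control mean plus 3 SD; inconclusive means no clear call, values can overlap the other calls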;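 further: cells exposed to compound for four days before flow analysis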
MC4R antag cAMP – blocks human MC4R cAMP signaling. P32245. MC4R-expressing cells, MTII-stimulated cAMP, LANCE TR-FRET. inhibition, % at 6.5 µM. 360,000 compounds, 0.48% hits. AID 540295;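 active means inhibition above its plate's cutoff, the mean of tested wells on that plate plus 3 SD, cut at about 29% in these data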;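 further: 0% = Melanotan II alone and 100% = Melanotan II plus saturating MCL0020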
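Assay system: human MC4R-expressing U2OS cells; reagent: Melanotan II stimulation of cells; dosing: 6.5 µM single dose; timing: compound 30 min, challenge 1 h, detection 1 h; signal: TR-FRET cAMP assay; replicates: one well per compound, no replicates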
Granule exo inh – lytic granule exocytosis inhibition. TALL-104 LAMP-1 surface exposure, flow cytometry; cells stimulated with thapsigargin and PMA. inhibition, % at 10 µM. 360,000 compounds, 0.66% hits;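 active means inhibition above about 55%, limit read from the data; inconclusive means no clear call, values can overlap the other calls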
MC4R ag barr – human MC4R agonism via beta-arrestin; P32245; U2OS MC4R beta-arrestin complementation, luminescence; percent of melanotan II response, DMSO zero; activation, % at 8.9 µM; 360,000 compounds, 0.98% hits;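 active means activation above a per-plate cutoff, the mean activation of sample wells on that plate plus 3 SD, cut at about 8% in these data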
EBI2 block – blocks human EBI2 receptor beta-arrestin signaling; P32249; EBI2 beta-arrestin recruitment, luminescence, 7a,25-OHC stimulated; inhibition, % at 5 µM; 360,000 compounds, 0.81% hits; in the data active means inhibition above about 38%;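 further: enzyme fragment complementation signal reports receptor beta-arrestin coupling in cells; 0% = agonist plus DMSO wells and 100% = wells without agonist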
Target sequence (P32249 whole entry, looked up, the tested form may be a part): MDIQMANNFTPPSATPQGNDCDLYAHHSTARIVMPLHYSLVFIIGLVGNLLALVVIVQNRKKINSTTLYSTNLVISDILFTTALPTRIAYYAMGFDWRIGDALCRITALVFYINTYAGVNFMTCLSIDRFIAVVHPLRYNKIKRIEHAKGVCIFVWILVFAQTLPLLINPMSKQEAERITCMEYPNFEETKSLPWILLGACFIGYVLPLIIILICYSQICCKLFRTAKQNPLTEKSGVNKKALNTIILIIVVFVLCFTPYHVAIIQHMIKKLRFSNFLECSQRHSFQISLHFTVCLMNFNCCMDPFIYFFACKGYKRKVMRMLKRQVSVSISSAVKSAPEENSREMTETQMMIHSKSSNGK
cAMP nonselect – nonselective cAMP signaling inhibitor, MC4R antagonist counter-screen. inhibition, % at 6.5 µM. parental U2OS, forskolin cAMP, LANCE TR-FRET. shares compounds with MC4R antag cAMP. 1,600 compounds, 26% hits;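 active means mean inhibition over triplicates above the low-control well mean plus 3 SD, set per campaign, cut at about 13% in these data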;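 further: signal is single emission at 671 nm which falls as cellular cAMP rises; 0% = forskolin-stimulated wells and 100% = buffer without forskolin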
MC4R cAMP antag – human MC4R cAMP antagonism confirmation | 1,600 compounds, 27% hits | inhibition, % at 6.5 µM | MC4R-expressing cells, MTII-stimulated cAMP, TR-FRET | shares compounds with MC4R antag cAMP | AID 602195; in the data active means inhibition above about 29%;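 further: 0% = agonist stimulated wells alone and 100% = agonist stimulated wells plus saturating reference antagonist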
* = called active by the depositor; i = inactive; ? = inconclusive; / = no result given.

SMILES	Myeloid diff MLP	MC4R antag cAMP	Granule exo inh	MC4R ag barr	EBI2 block	cAMP nonselect	MC4R cAMP antag
Cc1ccc(OCC(=O)Nc2cccc(S(=O)(=O)N3CCCCCC3)c2)c([N+](=O)[O-])n1	i	9	14	1	-6	/	/
COC(=O)COc1ccc(S(=O)(=O)N2CCN(c3ccc(F)cc3)CC2)cc1	i	31*	7	2	-7	16*	46*
COc1ccc(Br)cc1/C=C/C(=O)NC(=S)Nc1ccc(Cl)c(C(=O)O)c1	i	30*	-5	-3	7	1	0
O=C(NCCc1ccccc1)C(c1cccs1)N(C(=O)CCl)c1ccc(Cl)cc1 (centres undefined)	?	30*	-20	34*	23	-34	31*
CC1Cc2ccccc2N1S(=O)(=O)c1cnc(Cl)c(Br)c1 (centres undefined)	i	30*	-4	-2	11	22*	38*
C[C@H]1COc2cc(N(C)CCO)ccc2S(=O)(=O)N1	i	/	-1	/	1	/	/
Cc1cc(NC(=O)CSc2nc3c(c(-c4cccnc4)c2C#N)CCC3)no1	i	47*	-1	3	-1	19*	57*
CC1CCCC(NC(=O)COC(=O)COc2ccc(C#N)cc2)C1C (centres undefined)	i	36*	-2	1	-2	10	14
CC(C)c1ccc(/C=C2\SC(N3CCCC3)=NC2=O)cc1	i	4	9	0	34	/	/
N/C(=N\OC(=O)c1cc([N+](=O)[O-])ccc1Cl)c1cccnc1	/	62*	7	1	0	18*	47*
Cc1cccc(C)c1NC(=O)COc1ccccc1C(=O)Nc1ccc(Br)cn1	i	33*	1	3	13	50*	91*
C[C@@H](c1ccccc1)N1C[C@@H](COCc2ccccc2)Oc2cc(N3CC[C@H](O)C3)ccc2S1(=O)=O	i	/	-8	/	13	/	/
CCOC(=O)C1(Cc2ccccc2C(F)(F)F)CCN(C2CCN(C(C)=O)CC2)CC1	i	13	-1	-1	4	/	/
CCCNC(=O)N(C)C[C@@H]1Oc2cc(C#CC(C)(C)O)ccc2S(=O)(=O)N([C@H](C)CO)C[C@H]1C	i	24	-2	1	0	/	/
COc1ccc(N(C)S(=O)(=O)c2cccc(C(=O)OCC(=O)NCc3ccccc3OC)c2)cc1	i	30*	12	-1	-9	3	5
CNC[C@H](Cc1ccccc1)NC[C@@H](Cc1cccc2ccccc12)NCCc1ccc(C)cc1	?	31*	27	5	-31	-4	-28
Cc1sc(NC(=O)c2cccc(N3C(=O)CCC3=O)c2)nc1-c1ccccc1	i	12	-3	-4	11	/	/
COc1cc(-c2nc3ccc4ccccc4c3c3c2CCC3)cc(OC)c1O	i	20	6	5	9	/	/
CC(=O)c1cn(CC(=O)NCc2ccc3c(c2)OCO3)c2ccccc12	i	31*	-3	-2	-8	2	2
Cn1nc([N+](=O)[O-])nc1Sc1nnnn1-c1ccc(C(=O)O)cc1	i	-2	-2	-1	-9	/	/
O=C(CNC(=O)C12CC3CC(CC(C3)C1)C2)NCc1ccccc1	i	3	-1	0	4	/	/
CCN(CC#CCC(O)(c1ccccc1)c1ccccc1)C(C)C	i	-5	-8	1	-7	/	/
NCCCC(=O)O	i	19	0	0	1	/	/
COc1ccc(CN2CCC[C@]3(N[C@H](c4ccc(OC)cc4)[C@@H]4C(=O)N(Cc5ccccc5)C(=O)[C@@H]43)C2=O)cc1	i	3	-4	0	2	/	/
CC/C(Cc1ccccc1)=N/NC(=O)CNC(=O)c1ccc(Cl)cc1Cl	i	-2	-1	-5	0	/	/
SMILES	Myeloid diff MLP	MC4R antag cAMP	Granule exo inh	MC4R ag barr	EBI2 block	cAMP nonselect	MC4R cAMP antag
CCCc1nnc(NC(=O)c2nc(S(=O)(=O)Cc3ccc(C)cc3)ncc2Cl)s1	i	52*	6	-5	17	22*	36*
CN(C)c1ccc(C(C(=O)NC2CCCC2)N(C(=O)c2csnn2)C2CC2)cc1 (centres undefined)	i	0	?	-4	-8	/	/
COC(=O)c1ccc(CC2(C)C(=O)Nc3ccc(-c4cccc(C(F)(F)F)c4)cc32)o1 (centres undefined)	i	7	15	5	6	/	/
O=C(NNC(=O)c1ccc([N+](=O)[O-])cc1C(=O)O)c1ccncc1	i	1	-8	-1	-18	/	/
CCOc1ccc(OCc2ccc(C(=O)N3N=C(C(F)F)CC3(O)C(F)F)o2)cc1 (centres undefined)	i	3	-2	8	3	/	/
Cc1ccc(S(=O)(=O)N(C)CC(=O)OCC(=O)N2CCN(c3ccccc3)CC2)cc1	i	33*	1	-1	0	20*	21
CCOC(=O)C(=Cc1ccc(-n2ccnc2)cc1)C(=O)OCC	?	34*	3	-3	28	9	25
O=C(/C=C/c1ccco1)OCC1CCCN2CCCCC12 (centres undefined)	i	31*	1	-3	-1	-2	-6
CC(=O)N1CCc2cc(NC(=O)C3(C)CCN3Cc3ccccc3OC(F)F)ccc21 (centres undefined)	i	0	3	-1	10	/	/
COC(=O)CSc1nnc(-c2ccc(S(=O)(=O)NCc3cccs3)cc2)o1	i	43*	-1	-2	3	17*	44*
CC1(C)CC(=O)C(C(C2=C(O)CC(C)(C)CC2=O)c2cccs2)C(=O)C1 (centres undefined)	i	30*	-2	1	-27	12	21
CCCc1nnc(NC(=O)CC(C)c2ccccc2)s1 (centres undefined)	i	30*	-19	2	-6	-15	-29
COc1ccc(CCN(C)C(=S)Nc2cccc(C)c2)cc1OC	i	4	-12	-1	-5	/	/
CCN(CC(=O)Nc1ccc(N2CCOCC2)cc1)C(=O)COc1ccccc1OC	i	6	3	0	-13	/	/
O=C(Cn1ncc(Cl)c(Cl)c1=O)NC1CCCCC1	?	47*	2	-1	4	29*	72*
O=[N+]([O-])c1cc(S(=O)(=O)NCCN2CCOCC2)ccc1Cl	i	29*	-9	0	-15	5	17
COc1ccc(/C=C2\C(=O)ON=C2c2ccccc2)cc1OC	i	31*	-37	-1	8	2	-4
